Test results from ChEMBL document CHEMBL1142133 (2007).

Assays:
Format in all cases: functional
[1] = tested on: Cryptococcus neoformans; experiment: Antifungal activity against flucytosine-resistant Cryptococcus neoformans 18476 at 64 ug/ml after 72 hrs by time-kill method
Outline: (§1)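 Time-kill assay run as in the authors' earlier method. […] Read-out was log10 CFU/ml after 72 h incubation, compared with a drug-free control.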

[2] = tested on: Cryptococcus neoformans; experiment: Antifungal activity against flucytosine-resistant Cryptococcus neoformans 550 at 64 ug/ml after 72 hrs by time-kill method; outline: as §1
[3] = tested on: Cryptococcus neoformans; experiment: Antifungal activity against flucytosine-resistant Cryptococcus neoformans 98.0673 at 64 ug/ml after 72 hrs by time-kill method; outline: as §1
[4] = tested on: Cryptococcus neoformans; experiment: Antifungal activity against flucytosine-resistant Cryptococcus neoformans 99.1026 at 64 ug/ml after 72 hrs by time-kill method
Outline: (§2)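 Time-kill assay on flucytosine-resistant isolates. […] Viable counts were taken as log10 CFU per ml after 72 h of incubation.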

[5] = tested on: Cryptococcus neoformans; experiment: Antifungal activity against flucytosine-resistant Cryptococcus neoformans 98.1121 at 64 ug/ml after 72 hrs by time-kill method; outline: as §2
[6] = tested on: Cryptococcus neoformans; experiment: Antifungal activity against flucytosine-resistant Cryptococcus neoformans 276 at 64 ug/ml after 72 hrs by time-kill method; outline: as §1
[7] = tested on: Cryptococcus neoformans; experiment: Antifungal activity against flucytosine-resistant Cryptococcus neoformans 280 at 64 ug/ml after 72 hrs by time-kill method; outline: as §1
[8] = tested on: Cryptococcus neoformans; experiment: Antifungal activity against flucytosine-resistant Cryptococcus neoformans 533 at 64 ug/ml after 72 hrs by time-kill method; outline: as §1
[9] = tested on: Cryptococcus neoformans; experiment: Antifungal activity against flucytosine-resistant Cryptococcus neoformans 550 by checkerboard method
[10] = tested on: Cryptococcus neoformans; experiment: Antifungal activity against flucytosine-resistant Cryptococcus neoformans 98.0673 by checkerboard method
[11] = tested on: Cryptococcus neoformans; experiment: Antifungal activity against flucytosine-resistant Cryptococcus neoformans 99.1026 by checkerboard method
[12] = tested on: Cryptococcus neoformans; experiment: Antifungal activity against flucytosine-resistant Cryptococcus neoformans 98.1121 by checkerboard method
[13] = tested on: Cryptococcus neoformans; experiment: Antifungal activity against flucytosine-resistant Cryptococcus neoformans 276 by checkerboard method
[14] = tested on: Cryptococcus neoformans; experiment: Antifungal activity against flucytosine-resistant Cryptococcus neoformans 280 by checkerboard method
[15] = tested on: Cryptococcus neoformans; experiment: Antifungal activity against flucytosine-resistant Cryptococcus neoformans 533 by checkerboard method
[16] = tested on: Cryptococcus neoformans; experiment: Antifungal activity against flucytosine-resistant Cryptococcus neoformans 98.0176 by checkerboard method in presence of amphotericin B
[17] = tested on: Cryptococcus neoformans; experiment: Antifungal activity against flucytosine-resistant Cryptococcus neoformans 285 by checkerboard method
[18] = tested on: Cryptococcus neoformans; experiment: Antifungal activity against flucytosine-resistant Cryptococcus neoformans 18476 by checkerboard method in presence of amphotericin B
[19] = tested on: Cryptococcus neoformans; experiment: Antifungal activity against flucytosine-resistant Cryptococcus neoformans 285 by checkerboard method in presence of amphotericin B
[20] = tested on: Cryptococcus neoformans; experiment: Antifungal activity against flucytosine-resistant Cryptococcus neoformans 550 by checkerboard method in presence of amphotericin B
[21] = tested on: Cryptococcus neoformans; experiment: Antifungal activity against flucytosine-resistant Cryptococcus neoformans 98.0673 by checkerboard method in presence of amphotericin B
[22] = tested on: Cryptococcus neoformans; experiment: Antifungal activity against flucytosine-resistant Cryptococcus neoformans 99.1026 by checkerboard method in presence of amphotericin B
[23] = tested on: Cryptococcus neoformans; experiment: Antifungal activity against flucytosine-resistant Cryptococcus neoformans 98.1121 by checkerboard method in presence of amphotericin B
[24] = tested on: Cryptococcus neoformans; experiment: Antifungal activity against flucytosine-resistant Cryptococcus neoformans 276 by checkerboard method in presence of amphotericin B
[25] = tested on: Cryptococcus neoformans; experiment: Antifungal activity against flucytosine-resistant Cryptococcus neoformans 280 by checkerboard method in presence of amphotericin B
[26] = tested on: Cryptococcus neoformans; experiment: Antifungal activity against flucytosine-resistant Cryptococcus neoformans 533 by checkerboard method in presence of amphotericin B
[27] = tested on: Cryptococcus neoformans; experiment: Antifungal activity against flucytosine-resistant Cryptococcus neoformans 276 by Etest method in presence of amphotericin B
[28] = tested on: Cryptococcus neoformans; experiment: Antifungal activity against flucytosine-resistant Cryptococcus neoformans 98.0176 by checkerboard method
[29] = tested on: Cryptococcus neoformans; experiment: Antifungal activity against flucytosine-resistant Cryptococcus neoformans 18476 by checkerboard method
[30] = tested on: Cryptococcus neoformans; experiment: Antifungal activity against flucytosine-resistant Cryptococcus neoformans 98.0176 by Etest method in presence of amphotericin B
[31] = tested on: Cryptococcus neoformans; experiment: Antifungal activity against flucytosine-resistant Cryptococcus neoformans 18476 by Etest method in presence of amphotericin B
[32] = tested on: Cryptococcus neoformans; experiment: Antifungal activity against flucytosine-resistant Cryptococcus neoformans 285 by Etest method in presence of amphotericin B
[33] = tested on: Cryptococcus neoformans; experiment: Antifungal activity against flucytosine-resistant Cryptococcus neoformans 550 by Etest method in presence of amphotericin B
[34] = tested on: Cryptococcus neoformans; experiment: Antifungal activity against flucytosine-resistant Cryptococcus neoformans 98.0673 by Etest method in presence of amphotericin B
[35] = tested on: Cryptococcus neoformans; experiment: Antifungal activity against flucytosine-resistant Cryptococcus neoformans 99.1026 by Etest method in presence of amphotericin B
[36] = tested on: Cryptococcus neoformans; experiment: Antifungal activity against flucytosine-resistant Cryptococcus neoformans 98.1121 by Etest method in presence of amphotericin B
[37] = tested on: Cryptococcus neoformans; experiment: Antifungal activity against flucytosine-resistant Cryptococcus neoformans 280 by Etest method in presence of amphotericin B
[38] = tested on: Cryptococcus neoformans; experiment: Antifungal activity against flucytosine-resistant Cryptococcus neoformans 533 by Etest method in presence of amphotericin B
[39] = tested on: Cryptococcus neoformans; experiment: Antifungal activity against flucytosine-resistant Cryptococcus neoformans 98.0176 at 64 ug/ml after 72 hrs by time-kill method; outline: as §1

Nc1nc(=O)[nH]cc1F [FLUCYTOSINE]
log10CFU/ml [1]: 7.5 | log10CFU/ml [2]: 7.2 | log10CFU/ml [3]: 7.4 | log10CFU/ml [4]: 7.1 | log10CFU/ml [5]: 7.5 | log10CFU/ml [6]: 7.3 | log10CFU/ml [7]: 7.4 | log10CFU/ml [8]: 7.5 | MIC [9]: 128 µg/mL | MIC [10]: 64 µg/mL | MIC [11]: 32 µg/mL | MIC [12]: 256 µg/mL | MIC [13]: 256 µg/mL | MIC [14]: 256 µg/mL | MIC [15]: 256 µg/mL | MIC [16]: 0.5 µg/mL | MIC [17]: 32 µg/mL | MIC [18]: 1 µg/mL | MIC [19]: 0.25 µg/mL | MIC [20]: 0.5 µg/mL | MIC [21]: 16 µg/mL | MIC [22]: 1 µg/mL | MIC [23]: 0.25 µg/mL | MIC [24]: 4 µg/mL | MIC [25]: 0.5 µg/mL | MIC [26]: 0.5 µg/mL | MIC [27]: > 32 µg/mL | MIC [28]: 64 µg/mL | MIC [29]: 256 µg/mL | MIC [30]: > 32 µg/mL | MIC [31]: > 32 µg/mL | MIC [32]: > 32 µg/mL | MIC [33]: > 32 µg/mL | MIC [34]: > 32 µg/mL | MIC [35]: > 32 µg/mL | MIC [36]: > 32 µg/mL | MIC [37]: > 32 µg/mL | MIC [38]: > 32 µg/mL | log10CFU/ml [39]: 7.4
